Reference: ChEMBL document CHEMBL3098067, “Novel di-tertiary-butyl phenylhydrazones as dual cyclooxygenase-2/5-lipoxygenase inhibitors: synthesis, COX/LOX inhibition, molecular modeling, and insights into their cytotoxicities” (Bioorg Med Chem Lett, 2014)
pIC50: −log10 of the molar value. Activity calls are given as the source filed them. No cut-off for these calls is given here.

Tests used:
HCA-7 [1] = experiment: Cytotoxicity against human HCA-7 cells expressing COX-2, 5-LOX, CD44v6 assessed as growth inhibition after 24 hrs by MTT assay; assay type: functional, cell-based
Summary of the method: (§1)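 HCA7 and HIEC6 cells were exposed to a range of test concentrations for 24 h. Cytotoxicity was read by MTT assay and expressed as percent growth inhibition, with untreated cells set to 0% inhibition.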

HCA-7 [2] = experiment: Inhibition of hyaluronan-induced CD44v6 in human HCA-7 cells transfected with Has2cDNA assessed as downregulation of COX-2 protein expression at 5 uM after 24 hrs by Western blotting analysis; assay type: cell-based
Summary of the method: (§2)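 HCA7 cells were transiently transfected with Has2 cDNA, grown 72 h, then treated for 24 h. Western blots were probed for CD44v6, COX-1, COX-2 and 5-LOX, with longer exposures used to show COX-2 and 5-LOX. The same blot was reprobed for β-tubulin as a loading control.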

[3] = Cytotoxicity against COX-2 positive mouse APC10.1 cells overexpressing HAS-2 assessed as growth inhibition by CellTiter-96 AQueous assay; assay type: functional, cell-based
[4] = Cytotoxicity against COX-2 positive human HCA-7 cells transfected with CD44v6shRNA assessed as growth inhibition after 48 hrs by MTT assay; assay type: functional, cell-based; conditions: HCA-7, 48 h
[5] = Ratio of IC50 for COX-2 positive human HCA-7 cells to IC50 for COX-2 positive human HCA-7 cells transfected with CD44v6shRNA; assay type: functional
[6] = target: T1, Prostaglandin G/H synthase 1 (Ovis aries, UniProt P05979); experiment: Inhibition of ram seminal vesicle COX-1 assessed as conversion of arachidonic acid to PGH2
T1 sequence (P05979 whole entry): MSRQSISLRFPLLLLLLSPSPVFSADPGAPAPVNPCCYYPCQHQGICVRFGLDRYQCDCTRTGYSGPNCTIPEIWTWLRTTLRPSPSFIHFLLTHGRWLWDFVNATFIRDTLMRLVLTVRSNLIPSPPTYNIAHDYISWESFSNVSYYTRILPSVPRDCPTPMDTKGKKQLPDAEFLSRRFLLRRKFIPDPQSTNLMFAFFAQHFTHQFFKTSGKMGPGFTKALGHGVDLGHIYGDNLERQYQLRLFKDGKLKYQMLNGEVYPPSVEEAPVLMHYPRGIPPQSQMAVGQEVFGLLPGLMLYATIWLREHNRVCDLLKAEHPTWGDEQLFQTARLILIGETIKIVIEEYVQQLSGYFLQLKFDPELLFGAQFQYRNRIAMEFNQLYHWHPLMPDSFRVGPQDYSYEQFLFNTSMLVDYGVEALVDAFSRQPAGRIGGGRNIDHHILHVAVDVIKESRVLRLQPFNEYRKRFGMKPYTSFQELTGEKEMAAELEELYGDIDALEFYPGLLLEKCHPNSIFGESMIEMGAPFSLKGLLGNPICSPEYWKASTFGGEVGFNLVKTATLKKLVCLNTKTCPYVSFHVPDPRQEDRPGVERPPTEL
Summary of the method: (§3)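 Assays used enzyme immobilized in ELISA plates, with activity read by ELISA. IC50 values are given in µM.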

[7] = Cytotoxicity against COX-2, LOX, CD44v6-deficient HIEC6 cells assessed as growth inhibition after 24 hrs by MTT assay; assay type: cell-based; conditions: human, hiec6, 24 h; summary of the method: as §1
[8] = target: T2, Polyunsaturated fatty acid 5-lipoxygenase (Homo sapiens, UniProt P09917); experiment: Inhibition of 5-LOX (unknown origin) by ELISA; summary of the method: as §3
T2 sequence (P09917 whole entry): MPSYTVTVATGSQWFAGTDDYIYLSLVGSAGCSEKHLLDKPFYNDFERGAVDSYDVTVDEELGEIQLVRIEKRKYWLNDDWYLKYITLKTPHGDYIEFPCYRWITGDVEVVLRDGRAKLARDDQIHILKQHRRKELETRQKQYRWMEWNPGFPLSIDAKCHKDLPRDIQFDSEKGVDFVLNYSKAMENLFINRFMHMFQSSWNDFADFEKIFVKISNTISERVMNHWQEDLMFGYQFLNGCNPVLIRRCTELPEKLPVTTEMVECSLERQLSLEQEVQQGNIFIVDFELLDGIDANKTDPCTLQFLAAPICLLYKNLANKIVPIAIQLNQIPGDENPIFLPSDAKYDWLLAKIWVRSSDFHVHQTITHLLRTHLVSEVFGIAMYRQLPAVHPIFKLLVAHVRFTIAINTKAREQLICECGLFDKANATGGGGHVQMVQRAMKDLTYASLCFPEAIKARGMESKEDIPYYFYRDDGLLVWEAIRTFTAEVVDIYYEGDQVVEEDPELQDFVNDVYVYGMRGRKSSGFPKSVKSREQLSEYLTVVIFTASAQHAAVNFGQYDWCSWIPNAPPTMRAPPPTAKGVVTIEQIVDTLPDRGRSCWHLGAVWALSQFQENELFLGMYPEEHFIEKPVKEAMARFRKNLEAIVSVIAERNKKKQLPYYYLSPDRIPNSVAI

[9] = target: T3, Prostaglandin G/H synthase 2 (Homo sapiens, UniProt P35354); experiment: Inhibition of COX-2 (unknown origin) by ELISA
T3 sequence (P35354 whole entry): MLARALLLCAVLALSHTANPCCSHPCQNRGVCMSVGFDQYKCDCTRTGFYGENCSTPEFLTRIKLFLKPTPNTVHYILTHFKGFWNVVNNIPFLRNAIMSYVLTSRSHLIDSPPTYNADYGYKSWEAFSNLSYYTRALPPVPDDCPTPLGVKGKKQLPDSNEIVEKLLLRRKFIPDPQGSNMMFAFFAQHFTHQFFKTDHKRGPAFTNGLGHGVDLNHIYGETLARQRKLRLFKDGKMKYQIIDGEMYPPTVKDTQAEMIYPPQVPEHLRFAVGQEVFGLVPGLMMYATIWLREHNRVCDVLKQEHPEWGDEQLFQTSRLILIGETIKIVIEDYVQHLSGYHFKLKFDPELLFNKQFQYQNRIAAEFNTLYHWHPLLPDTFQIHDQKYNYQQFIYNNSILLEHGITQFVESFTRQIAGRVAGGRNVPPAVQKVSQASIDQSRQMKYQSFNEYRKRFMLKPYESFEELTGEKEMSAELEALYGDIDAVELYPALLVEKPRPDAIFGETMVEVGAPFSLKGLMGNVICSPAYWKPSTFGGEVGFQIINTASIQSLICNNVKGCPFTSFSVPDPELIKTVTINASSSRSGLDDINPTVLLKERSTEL

HT-29 [10] = experiment: Downregulation of hyaluronan-induced CD44v6 m-RNA expression in human HT-29 cells transfected with Has2cDNA at 5 uM after 24 hrs by qRT-PCR analysis; assay type: functional, cell-based
Summary of the method: (§4)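 HT29 cells were transiently transfected with Has2 cDNA alone, or with Has2 cDNA followed by CD44v6 shRNA. They were grown 72 h, then treated for 24 h. CD44v6 mRNA was quantified by qRT-PCR in three independent experiments, each with triplicate samples.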

HT-29 [11] = experiment: Downregulation of hyaluronan-induced CD44v6 m-RNA expression in human HT-29 cells transfected with Has2cDNA and CD44v6shRNA at 5 uM after 24 hrs by qRT-PCR analysis; assay type: functional, cell-based; summary of the method: as §4
[12] = Cytotoxicity against COX-2 positive mouse APC10.1 cells transfected with CD44v6shRNA overexpressing HAS-2 assessed as growth inhibition after 48 hrs by MTT assay; assay type: functional, cell-based
[13] = Cytotoxicity against COX-2 positive human HCA-7 cells assessed as growth inhibition by CellTiter-96 AQueous assay; assay type: functional, cell-based
HT-29 [14] = experiment: Ratio of IC50 for COX-2 positive human HT-29 cells to IC50 for COX-2 positive human HT-29 cells transfected with CD44v6shRNA; assay type: functional
[15] = Ratio of IC50 for COX-2 positive mouse APC10.1 cells overexpressing HAS-2 to IC50 for COX-2 positive mouse APC10.1 cells transfected with CD44v6shRNA overexpressing HAS-2; assay type: functional
HT-29 [16] = experiment: Cytotoxicity against COX-2 positive human HT-29 cells assessed as growth inhibition by CellTiter-96 AQueous assay; assay type: functional, cell-based
SW480 = experiment: Cytotoxicity against COX-2 negative human SW480 cells assessed as growth inhibition by CellTiter-96 AQueous assay; assay type: functional, cell-based
HCA-7 [17] = experiment: Inhibition of hyaluronan-induced CD44v6 in human HCA-7 cells transfected with Has2cDNA assessed as downregulation of COX-1 protein expression at 5 uM after 24 hrs by Western blotting analysis; assay type: cell-based; summary of the method: as §2
[18] = Downregulation of hyaluronan-induced CD44v6 protein expression in human HCA-7 cells transfected with Has2cDNA at 5 uM after 24 hrs by Western blotting analysis; assay type: functional, cell-based; summary of the method: as §2
HCA-7 [19] = experiment: Inhibition of hyaluronan-induced CD44v6 in human HCA-7 cells transfected with Has2cDNA assessed as downregulation of 5-LOX protein expression at 5 uM after 24 hrs by Western blotting analysis; assay type: cell-based; summary of the method: as §2
HT-29 [20] = experiment: Cytotoxicity against COX-2 positive human HT-29 cells transfected with CD44v6shRNA assessed as growth inhibition after 48 hrs by MTT assay; assay type: functional, cell-based; conditions: HT-29, 48 h
HCA-7 [21] = experiment: Inhibition of hyaluronan-induced CD44v6 in human HCA-7 cells transfected with Has2cDNA assessed as downregulation of 5-LOX protein expression at 50 uM after 24 hrs by Western blotting analysis; assay type: cell-based; summary of the method: as §2
HCA-7 [22] = experiment: Inhibition of hyaluronan-induced CD44v6 in human HCA-7 cells transfected with Has2cDNA assessed as downregulation of COX-1 protein expression at 50 uM after 24 hrs by Western blotting analysis; assay type: cell-based; summary of the method: as §2
HCA-7 [23] = experiment: Inhibition of hyaluronan-induced CD44v6 in human HCA-7 cells transfected with Has2cDNA assessed as downregulation of COX-2 protein expression at 50 uM after 24 hrs by Western blotting analysis; assay type: cell-based; summary of the method: as §2

SMILES | growth inhibition (GI) (HCA-7 [1]) | Activity (HCA-7 [2]) | pIC50 [3] | pIC50 [4] | Ratio IC50 [5] | pIC50 [6] | pIC50 [8] | pIC50 [9] | pIC50 [12] | pIC50 [13] | Ratio IC50 (HT-29 [14]) | Ratio IC50 [15] | pIC50 (HT-29 [16]) | pIC50 (SW480) | Activity (HCA-7 [17]) | Activity [18] | Activity (HCA-7 [19]) | pIC50 (HT-29 [20]) | further results
NNC(=O)c1ccccc1O | Active |  |  |  |  |  |  |  |  |  |  |  |  |  |  |  |  |  | 
CC(C)(C)c1cc(/C=N/NC(=O)c2ccccc2O)c(O)c(C(C)(C)C)c1 | Active | Active | 5.25 | 7.11 | 21 | 4.35 | 5.10 | 5.29 | 6.82 | 5.80 | 20 | 37.3 | 5.74 | 4.81 | Active | Active | Active | 7.05 | Activity [7]: Non-toxic; Activity (HT-29 [10]): Active; Activity (HT-29 [11]): Active
CC(C)(C)c1cc(/C=N/NC(=O)c2ccccc2)c(O)c(C(C)(C)C)c1 |  | Active | 4.92 | 6.25 | 7.7 | 4.59 | 5.23 | 5.19 | 5.74 | 5.37 | 6.7 | 6.1 | 5.24 | 4.45 | Active | Active | Active | 6.07 | 
CC(C)(C)c1cc(C=O)c(O)c(C(C)(C)C)c1 | Active |  |  |  |  |  |  |  |  |  |  |  |  |  |  |  |  |  | 
CC1(C)Cc2c(-c3ccccc3)c(-c3ccc(Cl)cc3)c(CC(=O)O)n2C1 [LICOFELONE] |  |  | 4.15 | 4.73 |  | 6.10 |  |  | 4.64 | 4.22 |  |  | 4.17 | 4.17 |  |  |  | 4.68 | Activity (HCA-7 [21]): Active; Activity (HCA-7 [22]): Active; Activity (HCA-7 [23]): Active
CC(C)(C)c1cc(/C=N/NC(=O)c2ccncc2)c(O)c(C(C)(C)C)c1 |  | Active | 4.74 | 6.12 | 8.4 | < 3.52 | 5.20 | 5.15 | 5.52 | 5.19 | 8 | 6.1 | 5.24 | 4.47 | Active | Active | Active | 6.15 | 
CC(C)(C)c1cc(/C=N/NC(=O)c2cccnc2)c(O)c(C(C)(C)C)c1 |  | Active | 4.86 | 6.59 | 14 | < 3.52 | 5.26 | 5.06 | 5.72 | 5.46 | 12 | 7.2 | 5.37 | 4.43 | Active | Active | Active | 6.46 | 
Cc1ccc(-c2cc(C(F)(F)F)nn2-c2ccc(S(N)(=O)=O)cc2)cc1 [CELECOXIB] |  | Active | 4.87 | 6.12 |  |  |  |  | 5.89 | 5.31 |  |  | 5.24 | 5.16 | Active |  | Active | 6.15 | 
